The source made the active and inactive calls. The rule behind the calls is not given here.
How the values were obtained:
[1] = Antiproliferative activity against human A2780S cells after 48 hrs by MTT assay; format: functional, cell-based; conditions: A2780, 48 h
Outline: (§1)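 HCT116, HepG2, SMMC-7721, SK-OV-3 and A2780s grown in DMEM; A549 and MCF-7 in RPMI-1640; all with 10% FBS and penicillin/streptomycin at 37 °C, 5% CO2. Log-phase cells at 40,000-50,000 cells/mL treated with graded concentrations for 48 h. MTT 3 h, DMSO solubilization, A570. IC50 from percent growth versus untreated control; mean ± SEM of ≥3 independent dose-response experiments.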

[2] = Antiproliferative activity against human […] cells after 48 hrs by MTT assay; format: functional, cell-based; outline: as §1
[3] = Inhibition of pig microtubule polymerization after 30 mins by turbidimetric assay; set-up: species or system Sus scrofa
Outline: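 Porcine-brain MAP-rich tubulin at 3 mg/mL preincubated 30 min at 4 °C in 0.1 M PIPES pH 6.9, 2 mM MgCl2, 0.5 mM EGTA. Compounds added 2 min before the run, then 1 mM GTP. Turbidity followed kinetically at 340 nm at 37 °C; assembly IC50 derived by Hamel's method.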

HepG2 = experiment: Antiproliferative activity against human HepG2 cells after 48 hrs by MTT assay; format: functional, cell-based; conditions: HepG2, 48 h; outline: as §1
SK-OV-3 = experiment: Antiproliferative activity against human SKOV3 cells after 48 hrs by MTT assay; format: functional, cell-based; conditions: SK-OV-3, 48 h; outline: as §1
HCT-116 [4] = experiment: Antiproliferative activity against human HCT116 cells after 48 hrs by MTT assay; format: functional, cell-based; conditions: HCT-116, 48 h; outline: as §1
Tubulin (Homo sapiens) = Tubulin (Homo sapiens) (UniProt P68371+Q9H4B7+P0DPH7+P68366+Q13509+Q71U36+P04350+Q3ZCM7+P07437+P68363+Q9BQE3+Q6PEY2+Q13885+Q9BVA1+Q9BUF5); experiment: Binding affinity to tubulin in human HepG2 cells at 5 uM after 4 hrs by EBI competition assay; format: cell-based
Outline: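 HepG2 cells seeded at 500,000 cells/well, allowed to adhere, then treated with compound for 4 h. EBI added at 100 µM for 1.5 h. Cell extracts (about 20 µg protein) run on 10% SDS-PAGE, blotted to PVDF, probed with anti-β-tubulin, detected by ECL with GAPDH as loading control. Read-out is loss of the faster-migrating β-tubulin–EBI adduct band.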

MCF7 [5] = experiment: Resistance ratio, ratio of IC50 for human doxorubicin-resistant MCF7 cells to IC50 for human MCF7 cells; format: functional
Outline: (§2)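 MTT assay: log-phase cells at 40,000-50,000 cells/mL in RPMI-1640 with 10% FBS, exposed to graded concentrations for 48 h, then MTT 3 h, DMSO solubilization, absorbance at 570 nm. IC50 from growth versus untreated control, at least three independent experiments. Ratio = resistant-line IC50 / parental-line IC50.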

A549 [6] = experiment: Antiproliferative activity against human taxol-resistant A549 cells after 48 hrs by MTT assay; format: functional, cell-based; conditions: A549, 48 h
Outline: (§3)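 MCF-7/ADR (doxorubicin-resistant) and A549/T (taxol-resistant) cells in RPMI-1640 with 10% FBS and penicillin/streptomycin. Log-phase cells at 40,000-50,000 cells/mL exposed to graded concentrations for 48 h. MTT 3 h, DMSO solubilization, absorbance 570 nm. IC50 from percent growth versus untreated control; mean ± SEM of ≥3 independent experiments.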

NCI-H1975 [7] = experiment: Antiproliferative activity against human gefitinib-resistant NCI-H1975 cells after 48 hrs by MTT assay; format: functional, cell-based; conditions: NCI-H1975, 48 h
[8] = Antiproliferative activity against human HCC827 cells after 48 hrs by MTT assay; format: functional, cell-based; conditions: HCC827, 48 h
[9] = Antiproliferative activity against human doxorubicin-resistant MCF7 cells after 48 hrs by MTT assay; format: functional, cell-based; conditions: MCF7, 48 h; outline: as §3
NCI-H1975 [10] = experiment: Resistance ratio, ratio of IC50 for human gefitinib-resistant NCI-H1975 cells to IC50 for human HCC827 cells; format: functional
A549 [11] = experiment: Antiproliferative activity against human A549 cells after 48 hrs by MTT assay; format: functional, cell-based; conditions: A549, 48 h; outline: as §1
MCF7 [12] = experiment: Antiproliferative activity against human MCF7 cells after 48 hrs by MTT assay; format: functional, cell-based; conditions: MCF7, 48 h; outline: as §1
A549 [13] = experiment: Resistance ratio, ratio of IC50 for human taxol-resistant A549 cells to IC50 for human A549 cells; format: functional; outline: as §2
HCT-116 [14] = experiment: Antitumor activity against human HCT116 cells xenografted in Balb/c athymic nude mouse assessed as tumor growth inhibition at 10 mg/kg, ip administered daily after 42 days; format: functional; conditions: HCT-116, ip, 1008 h, read-out: TGI
Outline: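 Female Balb/C athymic nude mice, 5-6 weeks old, given s.c. tumor cells in HBSS into the right flank. Once tumors averaged 100 mm3, animals were randomized into groups of 6 and given daily i.p. injections. Tumor volume (π/6 × length × width²) was measured every two days. Inhibition = (1 − treated/control tumor weight) × 100%, taken at day 42.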

Mus musculus [15] = experiment: Toxicity in Balb/c athymic nude mouse xenografted with human HCT116 cells assessed as loss in body weight at 10 mg/kg, ip administered daily; format: organism-based, HCT-116; conditions: in vivo
Outline: (§4)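 Female Balb/C athymic nude mice, 5-6 weeks old, bearing s.c. right-flank xenografts (cells in HBSS). Once tumors averaged 100 mm3, animals were randomized into groups of 6 and dosed i.p. once daily. Body weight was recorded every two days during treatment.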

Mus musculus [16] = experiment: Toxicity in Balb/c athymic nude mouse xenografted with human SKOV3 cells assessed as loss in body weight at 10 mg/kg, ip administered daily; format: organism-based, SK-OV-3; conditions: in vivo; outline: as §4

Row | SMILES | IC50 [1] [nM] | IC50 [2] [nM] | IC50 (HepG2) [nM] | IC50 (SK-OV-3) [nM] | IC50 (HCT-116 [4]) [nM] | other results
1 | CCOc1ccc(-c2nc(C)sc2-c2cc(OC)c(OC)c(OC)c2)cc1 | 106 | 126 | 368 | 68 | 64 | IC50 [3]: > 10000 nM
2 | CCOc1ccc(-c2nc(N(Cc3ccccc3)Cc3ccccc3)sc2-c2cc(OC)c(OC)c(OC)c2)cc1 | > 5000 | > 5000 | > 5000 | > 5000 | > 5000 | 
3 | CCOc1ccc(-c2nc(N(CC)CC)sc2-c2cc(OC)c(OC)c(OC)c2)cc1 | > 5000 | > 5000 | > 5000 | > 5000 | > 5000 | 
4 | COc1ccc(-c2nc(N)sc2-c2cc(OC)c(OC)c(OC)c2)cc1 | 14 | 9 | 50.6 | 110 | 93.7 | 
5 | CCOc1ccc(-c2nc(NS(=O)(=O)c3ccsc3Cl)sc2-c2cc(OC)c(OC)c(OC)c2)cc1 | > 5000 | > 5000 | > 5000 | > 5000 | > 5000 | 
6 | CCOc1ccc(-c2nc(NC(=O)CC)sc2-c2cc(OC)c(OC)c(OC)c2)cc1 | 5.1 | 10.8 | 40.6 | 60.4 | 50.5 | IC50 [3]: > 10000 nM
7 | CCCC(=O)Nc1nc(-c2ccc(OCC)cc2)c(-c2cc(OC)c(OC)c(OC)c2)s1 | 18 | 11 | 76.8 | 105 | 18 | Activity (Tubulin (Homo sapiens)): inactive; IC50 [3]: 9040 nM
8 | CCNC(=O)Nc1nc(-c2ccc(OCC)cc2)c(-c2cc(OC)c(OC)c(OC)c2)s1 | 1.3 | 10.6 | 30.7 | 29.2 | 22.1 | Ratio IC50 (MCF7 [5]): 1.7; IC50 (A549 [6]): 140 nM; IC50 (NCI-H1975 [7]): 220 nM; IC50 [8]: 623 nM; IC50 [9]: 727 nM; Ratio IC50 (NCI-H1975 [10]): 0.35; IC50 (A549 [11]): 103 nM; IC50 (MCF7 [12]): 417 nM; Ratio IC50 (A549 [13]): 0.64; Activity (Tubulin (Homo sapiens)): inactive; IC50 [3]: 3900 nM
9 | CCOc1ccc(-c2nc(C(OCC)OCC)sc2-c2cc(OC)c(OC)c(OC)c2)cc1 | > 5000 | > 5000 | > 5000 | > 5000 | > 5000 | 
10 | CCOc1ccc(-c2nc(NS(=O)(=O)c3ccc(Br)cc3C(F)(F)F)sc2-c2cc(OC)c(OC)c(OC)c2)cc1 | > 5000 | > 5000 | > 5000 | > 5000 | > 5000 | 
11 | CCOc1ccc(-c2sc(N)nc2-c2cc(OC)c(OC)c(OC)c2)cc1 | 8.6 | 10 | 8.3 | 8.4 | 9.2 | 
12 | CCOc1ccc(-c2nc(N(C)C)sc2-c2cc(OC)c(OC)c(OC)c2)cc1 | > 5000 | > 5000 | > 5000 | > 5000 | > 5000 | 
13 | CCCN(CCC)c1nc(-c2ccc(OCC)cc2)c(-c2cc(OC)c(OC)c(OC)c2)s1 | > 5000 | > 5000 | > 5000 | > 5000 | > 5000 | 
14 | CCOc1ccc(-c2nc(NC(C)=O)sc2-c2cc(OC)c(OC)c(OC)c2)cc1 | 10.2 | 13 | 60.9 | 167 | 10.2 | 
15 | CCOc1ccc(-c2nc(C=O)sc2-c2cc(OC)c(OC)c(OC)c2)cc1 | 104 | 106 | 50 | 9 | 48 | IC50 [3]: > 10000 nM
16 | CCOc1ccc(-c2nc(C(C)(C)C)sc2-c2cc(OC)c(OC)c(OC)c2)cc1 | > 5000 | > 5000 | > 5000 | > 5000 | > 5000 | 
17 | O=c1[nH]cc(F)c(=O)[nH]1 [FLUOROURACIL] |  |  |  |  |  | inhibition in vivo at 10 mg/kg (HCT-116 [14]): 37.3%; Activity (Mus musculus [15]): Toxic; Activity (Mus musculus [16]): Toxic
18 | CCOc1ccc(-c2nc(NS(=O)(=O)c3ccc(C)c(C)c3)sc2-c2cc(OC)c(OC)c(OC)c2)cc1 | > 5000 | > 5000 | > 5000 | > 5000 | > 5000 | 
19 | CCOc1ccc(-c2ncsc2-c2cc(OC)c(OC)c(OC)c2)cc1 | 86 | 128 | 65 | 10 | 62 | Ratio IC50 (MCF7 [5]): 1.3; IC50 (A549 [6]): 425 nM; IC50 (NCI-H1975 [7]): 1120 nM; IC50 [8]: 469 nM; IC50 [9]: 1560 nM; Ratio IC50 (NCI-H1975 [10]): 2.38; IC50 (A549 [11]): 696 nM; IC50 (MCF7 [12]): 1160 nM; Ratio IC50 (A549 [13]): 0.45; Activity (Tubulin (Homo sapiens)): inactive; IC50 [3]: 3550 nM
20 | COc1cccc2c1C(=O)c1c(O)c3c(c(O)c1C2=O)C[C@@](O)(C(=O)CO)C[C@@H]3O[C@H]1C[C@H](N)[C@H](O)[C@H](C)O1 [DOXORUBICIN] |  |  |  |  |  | IC50 [9]: 5300 nM
21 | CCOC(=O)c1nc(-c2ccc(OCC)cc2)c(-c2cc(OC)c(OC)c(OC)c2)s1 | > 5000 | > 5000 | > 5000 | > 5000 | > 5000 | 
22 | C=CCN(CC=C)c1nc(-c2ccc(OCC)cc2)c(-c2cc(OC)c(OC)c(OC)c2)s1 | > 5000 | > 5000 | > 5000 | > 5000 | > 5000 | 
23 | CCOc1ccc(-c2nc(NS(=O)(=O)c3ccc(OC)c(F)c3)sc2-c2cc(OC)c(OC)c(OC)c2)cc1 | > 5000 | > 5000 | > 5000 | > 5000 | > 5000 | 
24 | CCOc1ccc(-c2nc(NS(=O)(=O)c3ccc([N+](=O)[O-])cc3OC)sc2-c2cc(OC)c(OC)c(OC)c2)cc1 | > 5000 | > 5000 | > 5000 | > 5000 | > 5000 | 
25 | COc1ccc(/C=C\c2cc(OC)c(OC)c(OC)c2)cc1O [COMBRETASTATIN A4] |  |  |  |  |  | IC50 [3]: 5910 nM
26 | CCOc1ccc(-c2nc(NC(=O)C(C)C)sc2-c2cc(OC)c(OC)c(OC)c2)cc1 | 22.5 | 65.2 | 177 | 85.2 | 22.5 | 
27 | COc1cc2c(c(OC)c1OC)-c1ccc(OC)c(=O)cc1[C@@H](NC(C)=O)CC2 [COLCHICINE] |  |  |  |  |  | IC50 [3]: 5020 nM

From ChEMBL document CHEMBL3596186, “Synthesis and biological evaluation of diarylthiazole derivatives as antimitotic and antivascular agents with potent antitumor activity” (Bioorg Med Chem, 2015)
